SIAE inh – human SIAE inhibitors, primary screen, biochemical, fluorescence polarization, FP-Rh probe, 1536-well HTS; 370,000 compounds, 0.69% hits; Sialate O-acetylesterase (Homo sapiens), Q9HAT2; SIAE FP-Rh probe binding; inhibition, % at 9.66 µM; AID 1053197, 2014;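 active = inhibition above a cutoff: mean of compounds within the control limits plus 3 SD of those, cut at about 17% in these data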;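 note: 0% = plate median of compound wells and 100% = probe without SIAE protein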
TCR CD3 inh – inhibitors of human TCR-CD3 interaction, primary screen, biochemical, fluorescence, TAMRA-labeled TCR probe | inhibition, % at 9.4 µM | 360,000 compounds, 0.37% hits; in the data active = inhibition above about 19%;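 note: recombinant mutant TCR 2C K166C tagged with TAMRA read by polarization; 0% = receptor in buffer alone and 100% = receptor with positive control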
HTRA1 inh – HTRA1 serine protease inhibitors, primary screen, biochemical, fluorescence polarization, HTS. AID 504803, 2011. recombinant HTRA1, FP-rhodamine activity-based probe. 340,000 compounds, 0.5% hits. inhibition, % at 5.96 µM; in the data active = inhibition above about 36%;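 note: 0% = enzyme with DMSO and 100% = wells lacking enzyme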
PRMT1 inh – PRMT1 methyltransferase inhibitors, primary screen, biochemical, fluorescence polarization | recombinant PRMT1, activity-based probe fluorescence polarization | inhibition, % at 2.79 µM | 370,000 compounds, 1.3% hits | AID 652257, 2013;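 active = inhibition above about 21% made by adding two undisclosed values, limit read from the data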
Target sequence (Q99873 whole entry, looked up): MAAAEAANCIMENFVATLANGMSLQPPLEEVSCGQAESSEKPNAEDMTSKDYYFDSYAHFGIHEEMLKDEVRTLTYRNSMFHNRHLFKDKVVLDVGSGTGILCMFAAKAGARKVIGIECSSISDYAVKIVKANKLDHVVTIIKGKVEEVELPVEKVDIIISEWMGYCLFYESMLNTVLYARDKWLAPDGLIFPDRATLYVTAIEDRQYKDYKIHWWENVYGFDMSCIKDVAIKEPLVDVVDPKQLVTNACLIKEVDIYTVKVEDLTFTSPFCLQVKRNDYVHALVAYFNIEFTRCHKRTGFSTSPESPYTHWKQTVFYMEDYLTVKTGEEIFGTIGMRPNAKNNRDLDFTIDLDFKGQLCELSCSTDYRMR
mABHD4 FP – ABHD4 inhibitors, primary screen, biochemical, fluorescence polarization, mouse. inhibition, % at 8.92 µM. (Lyso)-N-acylphosphatidylethanolamine lipase (Mus musculus), Q8VD66. AID 720543, 2013. purified mABHD4, FP-Rh probe fluorescence polarization. 370,000 compounds, 0.54% hits;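 active = inhibition exceeding the mean over every tested compound plus 3 SD, cut at about 30% in these data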;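 note: 0% = plate median of compound wells and 100% = S159A mutant with DMSO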
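Test system: mABHD4 protein; Read-out basis: % inhibition; Incubation: 45 min + 60 min at 25 °C; Repeats: single replicate; Technique: fluorescence polarization with parallel and perpendicular emission, 525/598 nm; Compound: 8.92 µM, single dose; Benchmarks: full inhibition S159A mutant plus DMSO, zero as sample-well median.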
PRMT1 confirm – PRMT1 methyltransferase inhibitors, confirmation, biochemical, fluorescence polarization, triplicate; shares compounds with PRMT1 inh; recombinant His-PRMT1, activity-based probe fluorescence polarization; inhibition, % at 2.79 µM; 3,300 compounds, 42% hits; AID 687036, 2013;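 active = mean inhibition across replicates above the hit cutoff derived for the earlier primary screen, cut at about 22% in these data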
* marks the source's active call; other numbers are inactive results; . = not tested or not shown. This is a sample that favours compounds with a hit; in the whole collection about 2.6% have one here.

SMILES	SIAE inh	TCR CD3 inh	HTRA1 inh	PRMT1 inh	mABHD4 FP	PRMT1 confirm
O=C(O)c1ccccc1-c1ccc(/C=C/c2cc(C(F)(F)F)[nH]c(=O)n2)o1	-28	14	-4	29*	-30	25*
COC(=O)[C@]12C[C@H](CC(=O)NCc3cccc4ccccc34)C(=O)N(Cc3ccc(Cl)cc3Cl)C1=C[C@H](COCc1ccccc1)O[C@@H]2C	-9	.	.	68*	-10	1
COC(=O)c1c(C)[nH]c(C=Nc2ccc(OC)cc2)c1C	-5	-4	0	3	1	.
CC(=O)Nc1ccc(S(=O)(=O)N(C)CC(=O)OCC(=O)N2CCCCC2)cc1	-4	6	3	-1	1	.
CCc1nnc(NC(=O)c2cc(-c3ccccn3)nc3ccccc23)s1	-3	2	-2	-2	3	.
O=C(O)Cc1c[nH]c2ccc(O)cc12	7	5	3	27*	11	1
S=C1NC[C@H](Cc2ccccc2)N1CC1CCN(CCCC2CCCCC2)CC1	-2	1	.	-5	5	.
Cc1ccc(-c2n[nH]c(=S)n2-c2ccccc2)cc1	1	-4	12	5	8	.
COc1ccc(N2CC(C(=O)N3CCC(c4nc5ccccc5[nH]4)CC3)CC2=O)cc1 (stereo unspecified)	2	-6	-2	0	5	.
O=C(Nc1cccc(Cl)c1)c1ccc2ncsc2c1	-24	1	-30	32*	-29	-2
Cc1ccccc1C(=O)NNc1ccc(-c2csnn2)cc1	-2	-5	-5	27*	2	7
O=C(Cc1cccs1)N/N=C/C=C\c1ccco1	6	14	14	11	21	.
CCOc1ccc(N(CC(=O)NN=C2CCN(C)CC2)S(=O)(=O)c2ccc(Br)cc2)cc1	-4	0	0	-1	-14	.
NCC(O)COCCC12CC3CC(CC(C3)C1)C2 (stereo unspecified)	-5	6	3	-2	2	.
COc1ccccc1NC(CC(=O)c1ccccc1)C(=O)OCC(=O)c1ccc(C)c(C)c1 (stereo unspecified)	-2	-7	-7	50*	-8	10
Cc1cc(C)cc(OCC(=O)Nc2nc(-c3cccnc3)cs2)c1	-2	-3	6	35*	-10	13
COc1ccccc1-n1c(SCC(=O)NCc2ccc3c(c2)OCO3)nc2cc([N+](=O)[O-])ccc21	8	1	-17	84*	4	26*
O=C(N[C@H](Cc1ccccc1)C(=O)NCc1ccc(OC(F)(F)F)cc1)[C@H]1O[C@@H](n2ccc(=O)[nH]c2=O)[C@H](O)[C@@H]1O	10	-3	.	1	4	.
CC(C)(C)c1cc(NCCCn2ccnc2)n2ncc(-c3ccc(Cl)cc3)c2n1	11	1	7	-2	12	.
Cc1ccc(-c2nc(CNC(=O)c3cc(C)on3)cs2)cc1	-5	3	-14	-3	6	.
Cc1nn(-c2ccc(N3CCOCC3)nn2)c(C)c1CCC(=O)Nc1ccc(F)cc1	2	0	4	-3	0	.
O=C1CC2(CCN(C(=O)C3CC(=O)N(c4ccccc4)C3)CC2)Oc2ccccc21 (stereo unspecified)	2	-8	1	6	6	.
N#C/C(=C\c1ccccc1)C(=O)N(c1ccccn1)C1CCCCC1	8	-6	2	-1	8	.
O=C(CSc1oc(-c2ccco2)nc1S(=O)(=O)c1ccc(F)cc1)NCC1CCCO1 (stereo unspecified)	0	-2	3	45*	6	7
O=C(O)c1ccccc1C(=O)Nc1n[nH]c(=S)s1	7	-1	2	31*	7	10
SMILES	SIAE inh	TCR CD3 inh	HTRA1 inh	PRMT1 inh	mABHD4 FP	PRMT1 confirm
CC(=O)N1CCN(c2nc(N)c(C#N)c(CC#N)c2C#N)CC1	0	-3	6	29*	-2	-7
NC(=O)C1CCN(C2CC(=O)NC2=O)CC1 (stereo unspecified)	-8	-8	2	64*	-8	-2
C=CCn1c(SCC(C)=O)nc2scc(-c3ccco3)c2c1=O	-9	-1	2	49*	6	22*
COc1cc(/C=C2/C(C)=C(C#N)c3nc(N)c(C#N)c(C)c32)ccc1OCC(=O)O	3	-5	.	27*	21	9
O=C(O)CC(SCC(=O)Nc1ccc(S(=O)(=O)N2CCCC2)cc1)C(=O)O (stereo unspecified)	-4	0	0	45*	2	39*
Cc1ccc(C(=O)NCCCNC(=O)c2ccco2)cc1	-2	-2	1	-6	3	.
O=c1[nH]c(-c2ccccn2)nc2sc(-c3ccccc3)cc12	-10	0	10	33*	-1	-5
O=C(COC(=O)c1cnccn1)c1ccc([N+](=O)[O-])cc1	4	9	3	47*	7	60*
C[C@H]1[C@H](NC(=O)c2ccc(C(F)(F)F)cc2)CC[C@@]23CCCN2C(=O)CCC[C@@H]13	1	.	.	53*	-3	0
CC(C)(C)OC(=O)NCCCCCc1nnc(SCc2ccccc2)o1	6	6	2	81*	4	0
Cc1cccc(N=C2NC(=O)/C(=C/C=C/c3ccco3)S2)c1	15	-11	11	28*	-1	9
Cc1ccc(S(=O)(=O)NCCC(=O)N2CC(C)OC(C)C2)cc1C (stereo unspecified)	-6	4	-4	-1	4	.
O=C(NC(=S)NC1CCSC1=O)c1cccs1 (stereo unspecified)	2	6	7	36*	2	10
CC1=C(C(=O)Nc2ccccc2)C(c2ccc(O)cc2)N2C(=O)CSC2=N1 (stereo unspecified)	-75	8	-8	26*	-58	29*
O=C(Nc1ccc2c(c1)OCO2)C1CC(=O)N(c2cccc(Cl)c2)C1 (stereo unspecified)	-3	-2	1	-1	-1	.
